Assay results: ChEMBL document CHEMBL1135128, “Structure-Activity studies for a novel series of tricyclic dihydropyrimidines as K(ATP) channel openers (KCOs)” (Bioorg Med Chem Lett, 2002)

Columns and labels:
[1] = biological target: Sulfonylurea receptors; K-ATP channels; experiment: Potassium channel opening activity determined in cultured guinea pig urinary bladder cells; assay type: functional, cell-based, Cavia porcellus
In short: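 Membrane potential change read as DiBAC dye fluorescence in a 96-well cell-based kinetic FLIPR assay. Fluorescence changes were compared with the response to the KCO P1075, and each compound's maximal response was expressed as % of the P1075 response.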

[2] = PEC50 for functional potassium channel opening activity in isolated bladder strips

Compound | EC50 [1] [nM] | EC50 [2] [nM]
N#Cc1cccc(C2C3=C(CCCC3=O)NC3=C2C(=O)CCC3)c1 | 3800 | 
OC1=C2C(=Nc3c(-c4ccco4)cnn3C2c2ccc(Cl)c(Cl)c2)CCC1 (configuration not stated) | 12000 | 
OC1=C2C(=Nc3ccnn3C2c2ccc(F)c(C(F)(F)F)c2)CCC1 (configuration not stated) | 290 | 
OC1=C2C(=Nc3ccnn3C2c2ccc(Cl)c(C(F)(F)F)c2)CCC1 (configuration not stated) | 187 | 
OC1=C2C(=Nc3ccnn3C2c2cccc(Cl)c2)CCC1 (configuration not stated) | 1100 | 
Cc1cccc(C2C3=C(O)CCCC3=Nc3ccnn32)c1 (configuration not stated) | > 10000 | 
OC1=C2C(=Nc3ccnn3C2c2ccc(F)cc2)CCC1 (configuration not stated) | 7800 | 
OC1=C2C(=Nc3nnnn3C2c2ccc(F)c(Br)c2)CCC1 (configuration not stated) | > 10000 | 
OC1=C2C(=Nc3n[nH]cc3C2c2ccc(F)c(Br)c2)CCC1 (configuration not stated) | > 10000 | 
OC1=C2C(=Nc3ncnn3C2c2ccc(F)c(Br)c2)CCC1 (configuration not stated) | > 10000 | 
OC1=C2C(=Nc3c(-c4cccc(F)c4)cnn3C2c2ccc(Cl)c(Cl)c2)CCC1 (configuration not stated) | 3200 | 
OC1=C2C(=Nc3ccnn3C2c2ccc(Br)c(F)c2)CCC1 (configuration not stated) | 30 | 
O=[N+]([O-])c1cc(C2C3=C(O)CCCC3=Nc3ccnn32)ccc1Cl (configuration not stated) | 310 | 
CC1(C)CC(=O)C2C(C1)Nc1ccnn1C2c1ccc(F)c(Br)c1 (configuration not stated) | 9700 | 
CC(C)(C)c1cc2n(n1)C(c1ccc(F)c(Br)c1)C1=C(O)CCCC1=N2 (configuration not stated) | 12000 | 
O=C1CSCC2Nc3ccnn3C(c3ccc(F)c(Br)c3)C12 (configuration not stated) | 40 | 
OC1=C2C(=Nc3ccnn3C2c2ccc(F)c(Br)c2)CCC1 (configuration not stated) | 30 | 339
CC1(C)CCC2Nc3ccnn3C(c3ccc(F)c(Br)c3)C2C1=O (configuration not stated) | 35 | 1000
O=S1(=O)CCCC2Nc3ccnn3C(c3ccc(F)c(Br)c3)C21 (configuration not stated) | 910 | 
OC1=C2C(=Nc3ccnn3C2c2cccc(OC(F)(F)F)c2)CCC1 (configuration not stated) | 1700 | 
OC1=C2C(=Nc3ccnn3C2c2ccc(F)c(Cl)c2)CCC1 (configuration not stated) | 256 | 
N#Cc1cccc(C2C3=C(O)CCCC3=Nc3ccnn32)c1 (configuration not stated) | 2860 | 
OC1=C2C(=Nc3c(Br)cnn3C2c2ccc(F)c(Br)c2)CCC1 (configuration not stated) | 394 | 
OC1=C2C(=Nc3ccnn3C2c2cccc(Br)c2)CCC1 (configuration not stated) | 550 | 
OC1=C2C(=Nc3ccnn3C2c2ccc(Cl)c(Cl)c2)CCC1 (configuration not stated) | 130 | 
